Active and inactive are the calls of the source. No cut-off for these calls is given here.
Tests used:
UO-31 = assay: Anticancer activity against human UO31 cells assessed as cell growth at 10 uM after 48 hrs by SRB assay; format: functional; settings: UO-31, 48 h, read-out: Activity
Method in brief: (§1)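 NCI primary screen: compound added at a single concentration of 10^-5 M to the human tumor cell line panel, 48 h incubation, end-point by sulforhodamine B protein staining read spectrophotometrically. Result expressed as percent growth of treated cells relative to untreated control cells.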

[1] = Anticancer activity against human NCI60 cells assessed as cell growth at 10 uM after 48 hrs by SRB assay; format: functional; settings: NCI60, 48 h, read-out: Activity; method in brief: as §1
NCI60 = assay: Anticancer activity against human NCI60 cells assessed as cell growth inhibition after 48 hrs by SRB assay; format: functional, cell-based
Method in brief: (§2)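 NCI full panel of about 60 human tumor cell lines, five 10-fold dilutions from 10^-4 to 10^-8 M, 48 h continuous exposure, SRB protein assay read spectrophotometrically. Percent growth from time-zero, untreated-control and treated absorbances. GI50 is the molar concentration giving 50% net growth inhibition, TGI total inhibition, LC50 50% net cell death. Mean graph midpoints include insensitive lines at the top concentration.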

SF-295 [2] = assay: Anticancer activity against human SF295 cells assessed as cell growth at 10 uM after 48 hrs by SRB assay; format: functional; settings: SF-295, 48 h, read-out: Activity; method in brief: as §1
U-251 = assay: Growth inhibition of human U251 cells after 48 hrs by SRB assay; format: functional; settings: U-251, 48 h; for TGI: read-out: pTGI (converted); method in brief: as §2
HL-60(TB) = assay: Growth inhibition of human HL-60(TB) cells after 48 hrs by SRB assay; format: functional; settings: HL-60, 48 h
Method in brief: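 NCI 60-cell-line screen, five 10-fold dilutions of the compound, 48-h continuous drug exposure. Cell growth is measured with the sulforhodamine B protein stain and read spectrophotometrically against untreated controls and a time-zero plate (Tz). GI50 is the molar concentration giving 50% net growth inhibition. Values outside the tested range are reported as above or below the extreme concentration.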

LOX IMVI = assay: Growth inhibition of human LOXIMVI cells after 48 hrs by SRB assay; format: functional; method in brief: as §2
SK-MEL-28 = assay: Growth inhibition of human SK-MEL-28 cells after 48 hrs by SRB assay; format: functional; settings: SK-MEL-28, 48 h; method in brief: as §2
KM12 = assay: Growth inhibition of human KM12 cells after 48 hrs by SRB assay; format: functional; settings: KM12, 48 h; method in brief: as §2
BT-549 = assay: Growth inhibition of human BT549 cells after 48 hrs by SRB assay; format: functional; settings: BT-549, 48 h; for TGI: read-out: pTGI (converted); method in brief: as §2
RPMI-8226 [3] = assay: Growth inhibition of human RPMI8226 cells after 48 hrs by SRB assay; format: functional; settings: RPMI-8226, 48 h; method in brief: as §2
NCI-H226 = assay: Growth inhibition of human NCI-H226 cells after 48 hrs by SRB assay; format: functional; settings: NCI-H226, 48 h; method in brief: as §2
SR = assay: Anticancer activity against human SR cells assessed as cell growth at 10 uM after 48 hrs by SRB assay; format: functional; settings: read-out: Activity; method in brief: as §1
SW-620 = assay: Growth inhibition of human SW620 cells after 48 hrs by SRB assay; format: functional; settings: SW-620, 48 h; method in brief: as §2
DU-145 = assay: Growth inhibition of human DU145 cells after 48 hrs by SRB assay; format: functional; settings: DU-145, 48 h; method in brief: as §2
SNB-75 [4] = assay: Growth inhibition of human SNB75 cells after 48 hrs by SRB assay; format: functional; settings: SNB-75, 48 h; method in brief: as §2
A498 = assay: Growth inhibition of human A498 cells after 48 hrs by SRB assay; format: functional; settings: A498, 48 h; method in brief: as §2
OVCAR-3 = assay: Growth inhibition of human OVCAR-3 cells after 48 hrs by SRB assay; format: functional; settings: OVCAR-3, 48 h; method in brief: as §2
T47D = assay: Growth inhibition of human T47D cells after 48 hrs by SRB assay; format: functional; method in brief: as §2
ACHN = assay: Growth inhibition of human ACHN cells after 48 hrs by SRB assay; format: functional; method in brief: as §2
SF-295 [5] = assay: Growth inhibition of human SF295 cells after 48 hrs by SRB assay; format: functional; settings: SF-295, 48 h; method in brief: as §2
SNB-75 [6] = assay: Anticancer activity against human SNB75 cells assessed as cell growth at 10 uM after 48 hrs by SRB assay; format: functional; settings: SNB-75, 48 h, read-out: Activity; method in brief: as §1
SNB-19 = assay: Growth inhibition of human SNB19 cells after 48 hrs by SRB assay; format: functional; settings: SNB-19, 48 h; method in brief: as §2
MCF7 = assay: Growth inhibition of human MCF7 cells after 48 hrs by SRB assay; format: functional; settings: MCF7, 48 h; method in brief: as §2
OVCAR-4 = assay: Growth inhibition of human OVCAR4 cells after 48 hrs by SRB assay; format: functional; settings: OVCAR-4, 48 h; method in brief: as §2
HOP-92 [7] = assay: Growth inhibition of human HOP92 cells after 48 hrs by SRB assay; format: functional; settings: HOP-92, 48 h; method in brief: as §2
SF-539 = assay: Growth inhibition of human SF539 cells after 48 hrs by SRB assay; format: functional; settings: SF-539, 48 h; method in brief: as §2
NCI-H23 = assay: Growth inhibition of human NCI-H23 cells after 48 hrs by SRB assay; format: functional; settings: NCI-H23, 48 h; method in brief: as §2
[8] = Growth inhibition of human NCI-ADR-RES cells after 48 hrs by SRB assay; format: functional; method in brief: as §2
HCT-116 = assay: Growth inhibition of human HCT116 cells after 48 hrs by SRB assay; format: functional; settings: HCT-116, 48 h; method in brief: as §2
MDA-MB-435 = assay: Growth inhibition of human MDA-MB-435 cells after 48 hrs by SRB assay; format: functional; settings: MDA-MB-435, 48 h; method in brief: as §2
PC-3 = assay: Growth inhibition of human PC3 cells after 48 hrs by SRB assay; format: functional; settings: PC-3, 48 h; method in brief: as §2
UACC-62 = assay: Growth inhibition of human UACC62 cells after 48 hrs by SRB assay; format: functional; settings: UACC-62, 48 h; method in brief: as §2
RPMI-8226 [9] = assay: Anticancer activity against human RPMI8226 cells assessed as cell growth at 10 uM after 48 hrs by SRB assay; format: functional; settings: RPMI-8226, 48 h, read-out: Activity; method in brief: as §1
HOP-92 [10] = assay: Anticancer activity against human HOP92 cells assessed as cell growth at 10 uM after 48 hrs by SRB assay; format: functional; settings: HOP-92, 48 h, read-out: Activity; method in brief: as §1
RXF 393 = assay: Anticancer activity against human RXF393 cells assessed as cell growth at 10 uM after 48 hrs by SRB assay; format: functional; settings: RXF 393, 48 h, read-out: Activity; method in brief: as §1

COc1ccc(/C=C2\S/C(=N/c3nc4ccc(C)cc4s3)NC2=O)cc1
growth at 10 µM (UO-31): 80.4% | growth at 10 µM [1]: 106% | growth inhibition (GI) (NCI60): inactive

COc1ccc(NC(=O)COc2ccc(/C=C3\SC(=S)N(Nc4nc5ccccc5s4)C3=O)cc2OC)cc1
growth at 10 µM (UO-31): 78.6% | growth at 10 µM [1]: 107% | growth inhibition (GI) (NCI60): inactive

CCN(CC)c1ccc(/C=C2\S/C(=N/c3nc4ccc(C)cc4s3)NC2=O)cc1
growth at 10 µM [1]: 69% | growth at 10 µM (SF-295 [2]): 22.5% | growth inhibition (GI) (NCI60): inactive

COc1ccc(NC(=O)COc2ccc(Cl)cc2/C=C2\SC(=S)N(Nc3nc4ccccc4s3)C2=O)cc1
GI50 (U-251): 2.95 µM | TGI (U-251): 9.33 µM | GI50 (HL-60(TB)): 2.29 µM | TGI (HL-60(TB); read-out: pTGI (converted)): 6.92 µM | GI50 (LOX IMVI): 1.66 µM | TGI (LOX IMVI; read-out: pTGI (converted)): 3.24 µM | GI50 (SK-MEL-28): 2.19 µM | TGI (SK-MEL-28; read-out: pTGI (converted)): 4.47 µM | growth at 10 µM [1]: 50.4% | GI50 (KM12): 2.24 µM | TGI (KM12; read-out: pTGI (converted)): 4.9 µM | GI50 (BT-549): 3.02 µM | TGI (BT-549): 8.91 µM | GI50 (RPMI-8226 [3]): 5.37 µM | TGI (RPMI-8226 [3]; read-out: pTGI (converted)): 12.9 µM | GI50 (NCI-H226): 2.95 µM | TGI (NCI-H226; read-out: pTGI (converted)): 6.92 µM | growth at 10 µM (SR): -71.5% | GI50 (SW-620): 2.45 µM | TGI (SW-620; read-out: pTGI (converted)): 6.31 µM | growth inhibition (GI) (NCI60): Active | GI50 (DU-145): 2.09 µM | TGI (DU-145; read-out: pTGI (converted)): 3.98 µM | GI50 (SNB-75 [4]): 1.58 µM | TGI (SNB-75 [4]; read-out: pTGI (converted)): 9.55 µM | GI50 (A498): 2.57 µM | TGI (A498; read-out: pTGI (converted)): 5.75 µM | GI50 (OVCAR-3): 2 µM | TGI (OVCAR-3; read-out: pTGI (converted)): 3.72 µM

COc1ccc(NC(=O)COc2ccc(Cl)cc2/C=C2\S/C(=N/c3nc4ccc(C)cc4s3)NC2=O)cc1
GI50 (T47D): 4.79 µM | TGI (T47D; read-out: pTGI): > 100 µM | GI50 (U-251): 5.01 µM | TGI (U-251): 20 µM | GI50 (ACHN): 6.46 µM | TGI (ACHN; read-out: pTGI (converted)): 66.1 µM | GI50 (SF-295 [5]): 3.39 µM | TGI (SF-295 [5]; read-out: pTGI (converted)): 15.5 µM | growth at 10 µM [1]: -36.9% | growth at 10 µM (SNB-75 [6]): -86.5% | GI50 (SNB-19): 5.5 µM | TGI (SNB-19; read-out: pTGI (converted)): 25.1 µM | GI50 (MCF7): 4.27 µM | TGI (MCF7; read-out: pTGI): > 100 µM | GI50 (OVCAR-4): 6.03 µM | TGI (OVCAR-4; read-out: pTGI): > 100 µM | GI50 (HOP-92 [7]): 0.457 µM | TGI (HOP-92 [7]; read-out: pTGI (converted)): 10.2 µM | GI50 (BT-549): 6.03 µM | TGI (BT-549): 27.5 µM | GI50 (SF-539): 1.78 µM | TGI (SF-539; read-out: pTGI (converted)): 3.63 µM | GI50 (NCI-H23): 7.76 µM | TGI (NCI-H23; read-out: pTGI (converted)): 25.1 µM | GI50 [8]: 6.76 µM | TGI ([8]; read-out: pTGI): > 100 µM | GI50 (HCT-116): 4.57 µM | TGI (HCT-116; read-out: pTGI (converted)): 34.7 µM | GI50 (MDA-MB-435): 10 µM | TGI (MDA-MB-435; read-out: pTGI (converted)): 34.7 µM | growth inhibition (GI) (NCI60): Active | GI50 (PC-3): 4.9 µM | TGI (PC-3; read-out: pTGI): > 100 µM | GI50 (UACC-62): 5.37 µM | TGI (UACC-62; read-out: pTGI (converted)): 39.8 µM

CCOC(=O)c1ccc(NC(=O)COc2ccc(Cl)cc2/C=C2\SC(=S)N(Nc3nc4ccccc4s3)C2=O)cc1
growth at 10 µM (RPMI-8226 [9]): 20% | growth at 10 µM [1]: 74.7% | growth inhibition (GI) (NCI60): inactive

Cc1ccc2nc(/N=C3\NC(=O)/C(=C/c4cc(Cl)ccc4OCC(N)=O)S3)sc2c1
growth at 10 µM [1]: 91.8% | growth at 10 µM (HOP-92 [10]): 51.4% | growth inhibition (GI) (NCI60): inactive

Cc1ccc2nc(/N=C3\NC(=O)/C(=C/c4ccc(Cl)cc4)S3)sc2c1
growth at 10 µM [1]: 56.5% | growth at 10 µM (SF-295 [2]): 4.01% | growth inhibition (GI) (NCI60): inactive

CCN(CC)c1ccc(/C=C2\SC(=S)N(Nc3nc4ccccc4s3)C2=O)cc1
growth at 10 µM (UO-31): 77.3% | growth at 10 µM [1]: 98.5% | growth inhibition (GI) (NCI60): inactive

COc1cc(/C=C2\SC(=S)N(Nc3nc4ccccc4s3)C2=O)ccc1O
growth at 10 µM [1]: 97.7% | growth inhibition (GI) (NCI60): inactive | growth at 10 µM (RXF 393): -0.71%
